# Assay results: ChEMBL document CHEMBL1143138, “Synthesis and antimicrobial activity of beta-lactam-bile acid conjugates linked via triazole” (Bioorg Med Chem Lett, 2008)
# Assays:
# Type in all cases: functional, organism-based
# Candida albicans = experiment: Antimicrobial activity against Candida albicans NCL1 by broth microdilution method
# In short: (§1)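 Standard NCCLS broth microdilution. Fungal strains were NCL isolates and bacterial strains were NCIM cultures, with DMSO as the negative control. MIC was taken as the concentration giving 90% growth inhibition relative to the growth control, and IC50 as the concentration giving 50% growth inhibition. Values are in µg/mL.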
# Cryptococcus neoformans = experiment: Antimicrobial activity against Cryptococcus neoformans NCL2 by broth microdilution method; in short: as §1
# Benjaminiella poitrasii = experiment: Antimicrobial activity against Benjaminiella poitrasii NCL3 by broth microdilution method; in short: as §1
# Yarrowia lipolytica = experiment: Antimicrobial activity against Yarrowia lipolytica NCL4 by broth microdilution method; in short: as §1
# Fusarium oxysporum = experiment: Antimicrobial activity against Fusarium oxysporum NCL5 by broth microdilution method; in short: as §1
# Escherichia coli = experiment: Antimicrobial activity against Escherichia coli NCIM2574 by broth microdilution method; in short: as §1
# Staphylococcus aureus = experiment: Antimicrobial activity against Staphylococcus aureus NCIM2122 by broth microdilution method; in short: as §1
SMILES,IC50 (Candida albicans) [µg/mL],MIC (Candida albicans) [µg/mL],IC50 (Cryptococcus neoformans) [µg/mL],MIC (Cryptococcus neoformans) [µg/mL],IC50 (Benjaminiella poitrasii) [µg/mL],MIC (Benjaminiella poitrasii) [µg/mL],IC50 (Yarrowia lipolytica) [µg/mL],MIC (Yarrowia lipolytica) [µg/mL],IC50 (Fusarium oxysporum) [µg/mL],MIC (Fusarium oxysporum) [µg/mL],IC50 (Escherichia coli) [µg/mL],MIC (Escherichia coli) [µg/mL],IC50 (Staphylococcus aureus) [µg/mL],MIC (Staphylococcus aureus) [µg/mL]
C#CCOC(=O)CC[C@@H](C)[C@H]1CC[C@H]2[C@@H]3[C@H](O)C[C@@H]4C[C@H](O)CC[C@]4(C)[C@H]3C[C@H](O)[C@]12C,128,> 128,> 128,> 128,> 128,> 128,64,> 128,128,> 128,128,> 128,128,> 128
C#CCNC(=O)CC[C@@H](C)[C@H]1CC[C@H]2[C@@H]3CC[C@@H]4C[C@H](O)CC[C@]4(C)[C@H]3C[C@H](O)[C@]12C,64,> 128,128,> 128,128,> 128,> 128,> 128,64,> 128,> 128,> 128,128,> 128
C#CCNC(=O)CC[C@@H](C)[C@H]1CC[C@H]2[C@@H]3[C@H](O)C[C@@H]4C[C@H](O)CC[C@]4(C)[C@H]3C[C@H](O)[C@]12C,> 128,> 128,> 128,> 128,> 128,> 128,64,> 128,128,> 128,128,> 128,64,> 128
C#CCOC(=O)CC[C@@H](C)[C@H]1CC[C@H]2[C@@H]3CC[C@@H]4C[C@H](O)CC[C@]4(C)[C@H]3C[C@H](O)[C@]12C,32,128,64,> 128,128,> 128,128,> 128,64,> 128,128,> 128,128,> 128
COc1ccc(N2C(=O)C(N=[N+]=[N-])C2c2ccccc2)cc1 (racemic),64,> 128,> 128,> 128,> 128,> 128,128,> 128,64,> 128,64,> 128,> 128,> 128
COc1ccc(N2C(=O)C(N=[N+]=[N-])C2c2ccc(Cl)cc2)cc1 (racemic),64,> 128,64,> 128,> 128,> 128,> 128,> 128,64,> 128,128,> 128,> 128,> 128
C[C@@H]1[C@H](O)[C@@H](C)/C=C/C=C/C=C/C=C/C=C/C=C/C=C/[C@H](O[C@@H]2O[C@H](C)[C@@H](O)[C@H](N)[C@@H]2O)C[C@@H]2O[C@](O)(C[C@@H](O)C[C@@H](O)[C@H](O)CC[C@@H](O)C[C@@H](O)CC(=O)O[C@H]1C)C[C@H](O)[C@H]2C(=O)O (stereo in doubt) [AMPHOTERICIN B],0.5,2,8,16,8,16,8,16,8,16,–,–,–,–
CC1(C)S[C@@H]2[C@H](NC(=O)[C@H](N)c3ccccc3)C(=O)N2[C@H]1C(=O)O [AMPICILLIN],–,–,–,–,–,–,–,–,–,–,1,–,4,–
OC(Cn1cncn1)(Cn1cncn1)c1ccc(F)cc1F [FLUCONAZOLE],4,32,16,32,16,32,32,64,4,8,–,–,–,–
CN(C)[C@@H]1C(O)=C(C(N)=O)C(=O)[C@@]2(O)C(O)=C3C(=O)c4c(O)cccc4[C@@](C)(O)[C@H]3C[C@@H]12 [TETRACYCLINE],–,–,–,–,–,–,–,–,–,–,4,8,8,16
